B1: tRNA (parent)
chain: CUCUCGGUAGCCAAGUUGGUUUAAGGCGCAAGACUUUAAUUUAUCACUACGAAAUCUUGAGAUCGGGCGUUCGACUCGCCCCCGGGAGAUUUUUUCCUCGAGCAA

Variants at the floor of the assay were thinned out.

The variants in the series derive from B1. The experiment in a line: nonsense suppression (GFP-seq) (ratio to wild type); higher = more function; SUP4oc tRNA, yeast GFP reporter sort-seq. In a few lines:
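Yeast were grown in raffinose/galactose medium with 80 mg/L adenine, each strain bearing a genome-integrated ochre-suppressor tRNA variant from a ~3% random-mutation library, a galactose-driven GFP ochre reporter, and RFP. After sorting into GFP/RFP bins, every bin was sequenced on an Illumina platform at phred ≥30. The GFPSEQ value, a measure of nonsense suppression, is the weighted bin median GFP/RFP relative to the unmutated parent tRNA, using each variant's estimated cell share per bin as the weight. Only variants with ≥100 reads and ≥30 cells were included.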
Regarding C12G G25C C75A, the nonsense suppression worked out at 0.482.

For the variant C12A A33G G67U, the nonsense suppression was no more than 0.026.

For C11A C12A U17G U22G G66A U76C A89C, the nonsense suppression is no more than 0.026.

On to A9G U63C, for which the nonsense suppression turned out to be 0.772.

A9G U63A: the nonsense suppression came out at 0.836.

A9G G61U C75G: the nonsense suppression worked out at 1.12.

For the variant A9G A33U C34G U71A, the nonsense suppression was no more than 0.026.

Consider C11A A14G U63C, for which the nonsense suppression was no more than 0.026.

Regarding A9U A74G, the nonsense suppression was determined as 0.0977.

On to A9U A74U, for which the nonsense suppression was 0.106.

For G10A U70C G78C A89C, the nonsense suppression was no more than 0.026.

For the variant C11U C29G, the nonsense suppression is no more than 0.026.

Turning to A9G C27U, the nonsense suppression amounted to 0.0421.

Consider A9G C27G, for which the nonsense suppression was no more than 0.026.

With A9U G25U G26C C64A G65A G73A, the nonsense suppression is no more than 0.026.

Take G10C A54U: the nonsense suppression is no more than 0.026.

For the variant C12U A13C U20A, the nonsense suppression was no more than 0.026.

Take C11G C56G G84U: the nonsense suppression was no more than 0.026.

For the variant A9G U20G C75G, the nonsense suppression was determined as 0.831.

Regarding A9G G28A G61A, the nonsense suppression stood at 1.24.

As to C12A G28C A31G U57G, the nonsense suppression was no more than 0.026.

For C12U C56G, the nonsense suppression is no more than 0.026.

C12U C56U: the nonsense suppression was no more than 0.026.

Turning to C12A C34U, the nonsense suppression was found to be 0.94.

On to G10A A54C, for which the nonsense suppression was 0.0309.

Turning to C11A U63G, the nonsense suppression was no more than 0.026.

A9U C11U G32C C34G A54U: the nonsense suppression was no more than 0.026.

For A9U U63C, the nonsense suppression worked out at 0.0507.

With A9U U16A, the nonsense suppression was determined as 0.13.

Regarding A9U U16G, the nonsense suppression is 0.202.

As to C12U C64A, the nonsense suppression is no more than 0.026.

On to C12U C64U, for which the nonsense suppression is no more than 0.026.

In the case of G10A A14C C82A, the nonsense suppression is no more than 0.026.

Turning to C11U U63G, the nonsense suppression is 0.034.

Turning to A9U G88A, the nonsense suppression stood at 0.0329.

Take C12G U17C U21G: the nonsense suppression was no more than 0.026.

On to A9G A54U U70C, for which the nonsense suppression was no more than 0.026.

For C11U C75A, the nonsense suppression was 0.168.

With C12U A13U, the nonsense suppression amounted to 0.626.

Turning to C12U A13C, the nonsense suppression turned out to be 0.2.

Regarding C12U A13G, the nonsense suppression was 0.153.

On to C11A U17C, for which the nonsense suppression was no more than 0.026.

For A9U G73A, the nonsense suppression is 0.0814.

Take C11G A31G: the nonsense suppression is no more than 0.026.

In the case of C11G A31U, the nonsense suppression was no more than 0.026.

Take A9U C81A: the nonsense suppression was no more than 0.026.

Consider A9U C81U, for which the nonsense suppression came out at 0.0272.

As to A9U G78A, the nonsense suppression was found to be 0.0365.

Turning to G10A C11U C64U, the nonsense suppression was no more than 0.026.

For the variant A9G A74C, the nonsense suppression was determined as 0.0286.

On to C11U G26A U63C, for which the nonsense suppression was 0.212.

As for C11A G26C G66U, the nonsense suppression is no more than 0.026.

For C12U A13U C79U, the nonsense suppression amounted to 0.0331.

Take G10A C29G A54G: the nonsense suppression was no more than 0.026.

Turning to A9G C72A, the nonsense suppression is 0.0268.

With A9G C72U, the nonsense suppression was 0.0591.

Turning to C11A A33G C77A C81G, the nonsense suppression is no more than 0.026.

For the variant G10A G59A, the nonsense suppression was no more than 0.026.

As for A9U C75U, the nonsense suppression was found to be 0.656.

For the variant G10U G85C, the nonsense suppression is no more than 0.026.

On to C12G C68G G69U A89U, for which the nonsense suppression is 0.0702.

Take C12A A31G: the nonsense suppression was 0.0261.

Consider A9G C12A, for which the nonsense suppression is no more than 0.026.

C11U G66A: the nonsense suppression is no more than 0.026.

In the case of A9U U17C, the nonsense suppression stood at 0.128.

As to C11G A30G G67U, the nonsense suppression is no more than 0.026.

For the variant C11G G59A C64A, the nonsense suppression was no more than 0.026.

Take C11A A60C: the nonsense suppression was no more than 0.026.

For the variant A9G U76A, the nonsense suppression was 0.103.

Turning to G10C G15C U20G, the nonsense suppression was no more than 0.026.

Take G10C C77U: the nonsense suppression is no more than 0.026.

Regarding G10C C77G, the nonsense suppression is no more than 0.026.

As to A9G C72G U76G G88U, the nonsense suppression is no more than 0.026.

With G10C U71A A74U A87C, the nonsense suppression is no more than 0.026.

Turning to C11A U71C, the nonsense suppression was no more than 0.026.

C11A U71A: the nonsense suppression was no more than 0.026.

With A9G U21A, the nonsense suppression is 0.36.

Turning to A9G U63C A74U C75U C79U, the nonsense suppression is no more than 0.026.

Take C11U A30G A31U U35G G67C U76C: the nonsense suppression is no more than 0.026.

Turning to A9G U16A U55C, the nonsense suppression amounted to 0.188.

With C11A G26A U70A, the nonsense suppression was no more than 0.026.

Regarding A9G A13U A74C, the nonsense suppression is no more than 0.026.

For A9U A24C G66C C83U G85A, the nonsense suppression was no more than 0.026.

Regarding C12A G25C C68G, the nonsense suppression was no more than 0.026.

Regarding A9G G61A G85A, the nonsense suppression was 0.303.

Regarding C11A A54C G59A U71C C80A G88C, the nonsense suppression is no more than 0.026.

Regarding C12U A24U, the nonsense suppression is 0.118.

As for C12G C56G G65A A74U, the nonsense suppression is no more than 0.026.

On to A9U U55A, for which the nonsense suppression is no more than 0.026.

For G10U C12G A31U G32U C68G, the nonsense suppression was no more than 0.026.

With G10C C27G G73C, the nonsense suppression was no more than 0.026.

For G10U U55C, the nonsense suppression was 0.0469.

Turning to C11U U55A G61C G88C, the nonsense suppression was no more than 0.026.

As to C11G C12U G61C, the nonsense suppression is no more than 0.026.

For C11U U70G C79A, the nonsense suppression was no more than 0.026.

Take C11A U71C A89G: the nonsense suppression was no more than 0.026.

In the case of C11U G85C A87G, the nonsense suppression was no more than 0.026.

With C11G C80G, the nonsense suppression is no more than 0.026.

For A9G C81U, the nonsense suppression is 0.028.

Regarding C12U A13C U20C A60C G85A, the nonsense suppression was no more than 0.026.

A9G U22A U35G: the nonsense suppression was no more than 0.026.

As for G10A C72A C80A, the nonsense suppression was no more than 0.026.

For C11G C12A U35G U55C U76A G84U, the nonsense suppression was no more than 0.026.

As to C12U C81A, the nonsense suppression came to 0.0405.

Turning to C11U G61C A87U, the nonsense suppression is no more than 0.026.

With C12A G78A, the nonsense suppression stood at 0.045.

As to C11G G26C A30C, the nonsense suppression is no more than 0.026.

For the variant A9G A60G, the nonsense suppression was 0.222.

In the case of A9G A60C, the nonsense suppression was no more than 0.026.

Take G10A U63G: the nonsense suppression is 0.0314.

C11A G66C: the nonsense suppression is no more than 0.026.

On to C12G A54G U57G A60U C77U, for which the nonsense suppression was no more than 0.026.

Regarding A9G C68U, the nonsense suppression worked out at 0.153.

A9G G73A: the nonsense suppression worked out at 0.12.

Take A9G G73U: the nonsense suppression came to 0.053.

In the case of C12U A33C C80G, the nonsense suppression was no more than 0.026.

In the case of C11U G19A G25A C29U G59A, the nonsense suppression is no more than 0.026.

Consider G10U A30C U57C U63C, for which the nonsense suppression is no more than 0.026.

For the variant C12U A30G, the nonsense suppression was determined as 0.363.

Take C11A A13G: the nonsense suppression was no more than 0.026.

Regarding G10C G25C G61C U71A, the nonsense suppression is no more than 0.026.

On to C12U, for which the nonsense suppression came out at 0.773.

For G10U U20G U57C, the nonsense suppression is no more than 0.026.

As for A9U G61A C72A, the nonsense suppression is no more than 0.026.

Consider A9U A14U, for which the nonsense suppression came to 0.0588.

Consider A9G U21C A60U, for which the nonsense suppression is no more than 0.026.

C12G U21A G59U: the nonsense suppression was no more than 0.026.

As for C11G U63A U70G, the nonsense suppression was no more than 0.026.

C11G G15U G78C: the nonsense suppression was no more than 0.026.

Turning to C11U A89C, the nonsense suppression was no more than 0.026.

As for C11G A24G A74G, the nonsense suppression is no more than 0.026.

With G10U G84A G86U, the nonsense suppression was no more than 0.026.

With A9G U71C, the nonsense suppression is 0.0266.

In the case of C11G A30U, the nonsense suppression was no more than 0.026.

For A9U C77U, the nonsense suppression was found to be 0.0389.

As to C11U G19U C64A, the nonsense suppression was no more than 0.026.

For the variant G10U U21C A74U, the nonsense suppression is no more than 0.026.

As to A9U G85C, the nonsense suppression turned out to be 0.0283.

A9U G28C G85A: the nonsense suppression was 0.0603.

For A9U G61A, the nonsense suppression was 0.195.

In the case of A9U G61C, the nonsense suppression was found to be 0.197.

For A9U G61U, the nonsense suppression came out at 0.573.

With G10A U21G G67C C79A, the nonsense suppression is no more than 0.026.

Turning to C11A C12U G59A U71A, the nonsense suppression was no more than 0.026.

Regarding A9U G28A C75U, the nonsense suppression was determined as 0.0978.

Consider A9U C64U, for which the nonsense suppression stood at 0.0349.

For C12U A23C U70C, the nonsense suppression is no more than 0.026.

Consider A9G C75U, for which the nonsense suppression was found to be 1.17.

As to A9G C75A, the nonsense suppression worked out at 0.762.

As to G10C U21A, the nonsense suppression is no more than 0.026.

Consider G10U G66U G85A, for which the nonsense suppression was no more than 0.026.

For the variant A9U G66A, the nonsense suppression came to 0.0305.

As to A9U G18C, the nonsense suppression was no more than 0.026.

Take A9G A14G: the nonsense suppression came to 0.0311.

On to A9G A23G U70G A89G, for which the nonsense suppression is no more than 0.026.

For G10U C34G U63A C81U, the nonsense suppression was no more than 0.026.

Regarding C11U A62G U63A, the nonsense suppression was no more than 0.026.

For the variant G10C G73C A87U, the nonsense suppression is no more than 0.026.

G10A G28C G61C: the nonsense suppression was no more than 0.026.

Turning to G10A A60U C68A, the nonsense suppression is no more than 0.026.

Take A9G A24G: the nonsense suppression came out at 0.0517.

Take A9G U16A: the nonsense suppression worked out at 0.845.

A9G U16G: the nonsense suppression came out at 0.551.

As to C12A C77A G86U, the nonsense suppression is no more than 0.026.

Turning to A9G G61A A87G, the nonsense suppression was 0.188.

C11U G28A A33G: the nonsense suppression is no more than 0.026.

As for A9U G86A, the nonsense suppression came out at 0.0496.

(Values after the RNAGym collection of RNA variant scans (doi:10.1101/gad.245936.114).)
